Experimental data taken from ChEMBL document CHEMBL5661979, “Pharmacological inhibition of BMK1 suppresses tumor growth through promyelocytic leukemia protein” (Cancer Cell, 2010).
The source made the active and inactive calls. No cut-off for these calls is given here.

Legend:
[1] = Inhibition of NEK6/7 in human HeLa cells lysate pre incubated for 15 mins followed by ADP acyl phosphate probe addition and measured after 10 mins by LC-MS/MS analysis; format: subcellular
[2] = target: Serine/threonine-protein kinase ULK3 (Homo sapiens, UniProt Q6PHR2); test: Inhibition of ULK3 in human HeLa cells lysate pre incubated for 15 mins followed by ATP acyl phosphate probe addition and measured after 10 mins by LC-MS/MS analysis; format: subcellular
[3] = target: Phosphatidylinositol 5-phosphate 4-kinase type-2 beta (Homo sapiens) (UniProt P78356); test: Inhibition of PIP5K2B in human HeLa cells lysate at 50 uM pre incubated for 15 mins followed by ATP acyl phosphate probe addition and measured after 10 mins by LC-MS/MS analysis relative to control; format: subcellular; settings: time 25.0 min
[4] = target: Cyclin-dependent kinase 7 (Homo sapiens, UniProt P50613); test: Inhibition of CDK7 in human HeLa cells lysate pre incubated for 15 mins followed by ATP acyl phosphate probe addition and measured after 10 mins by LC-MS/MS analysis; format: subcellular
How it was run: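 KiNativ profiling in HeLa lysate (5 mg/mL total protein). Lysate incubated 15 min with inhibitor at 50, 10, 2, 0.8 or 0 μM. ATP or ADP acylphosphate probe then added (5 μM final) and reacted 10 min. Reaction stopped with urea and analysed by targeted MS, using up to four fragment ions per kinase peptide-probe conjugate. % inhibition taken against untreated lysate. Run in duplicate.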

[5] = target: T1, Dual specificity mitogen-activated protein kinase kinase 3 (Homo sapiens) (UniProt P46734); test: Inhibition of MAP2K3 in human HeLa cells lysate at 2 uM pre incubated for 15 mins followed by ADP acyl phosphate probe addition and measured after 10 mins by LC-MS/MS analysis relative to control; format: subcellular; settings: time 25.0 min
T1 sequence (whole entry): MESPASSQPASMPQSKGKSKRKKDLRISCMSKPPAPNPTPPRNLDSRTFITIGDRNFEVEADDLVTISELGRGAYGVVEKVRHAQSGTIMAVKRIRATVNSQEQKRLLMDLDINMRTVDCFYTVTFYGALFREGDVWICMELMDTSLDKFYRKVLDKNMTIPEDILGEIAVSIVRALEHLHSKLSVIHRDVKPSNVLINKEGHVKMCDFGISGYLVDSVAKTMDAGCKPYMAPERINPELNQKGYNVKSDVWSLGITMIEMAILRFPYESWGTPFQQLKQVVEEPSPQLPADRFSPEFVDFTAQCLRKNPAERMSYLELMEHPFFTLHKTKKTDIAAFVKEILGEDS

[6] = target: T2, STE20-like serine/threonine-protein kinase (Homo sapiens, UniProt Q9H2G2); test: Inhibition of SLK in human HeLa cells lysate at 50 uM pre incubated for 15 mins followed by ATP acyl phosphate probe addition and measured after 10 mins by LC-MS/MS analysis relative to control; format: subcellular; settings: time 25.0 min
[7] = Inhibition of CK1g1/g2/g3 in human HeLa cells lysate at 50 uM pre incubated for 15 mins followed by ADP acyl phosphate probe addition and measured after 10 mins by LC-MS/MS analysis relative to control; settings: 25 min, condition cancer
[8] = target: Dual specificity mitogen-activated protein kinase kinase 1 (Homo sapiens, UniProt Q02750); test: Inhibition of MAP2K1 in human HeLa cells lysate at 10 uM pre incubated for 15 mins followed by ATP acyl phosphate probe addition and measured after 10 mins by LC-MS/MS analysis relative to control; format: subcellular; settings: time 25.0 min
[9] = target: Transcription intermediary factor 1-beta (Homo sapiens, UniProt Q13263); test: Inhibition of TIF1b in human HeLa cells lysate pre incubated for 15 mins followed by ATP acyl phosphate probe addition and measured after 10 mins by LC-MS/MS analysis; format: subcellular
[10] = target: Ribosomal protein S6 kinase alpha-1 (Homo sapiens, UniProt Q15418); test: Inhibition of RSK1 domain 2 K2 site in human HeLa cells lysate pre incubated for 15 mins followed by ADP acyl phosphate probe addition and measured after 10 mins by LC-MS/MS analysis; format: subcellular
[11] = target: Calcium/calmodulin-dependent protein kinase type II subunit gamma (Homo sapiens, UniProt Q13555); test: Inhibition of CAMK2g in human HeLa cells lysate at 50 uM pre incubated for 15 mins followed by ATP acyl phosphate probe addition and measured after 10 mins by LC-MS/MS analysis relative to control; format: subcellular; settings: time 25.0 min
How it was run: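 KiNativ-type profiling in HeLa lysate (5 mg/mL total protein). Lysate preincubated 15 min with inhibitor at 50, 10, 2, 0.8 or 0 μM, then ATP or ADP acylphosphate probe added (5 μM final) for 10 min. Reaction stopped with urea and analysed by targeted MS, using up to four fragment ions per kinase peptide-probe conjugate. % inhibition calculated against untreated lysate. Duplicate reactions.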

[12] = target: T3, Dual specificity mitogen-activated protein kinase kinase 7 (Homo sapiens) (UniProt O14733); test: Inhibition of MAP2K7 in human HeLa cells lysate at 2 uM pre incubated for 15 mins followed by ADP acyl phosphate probe addition and measured after 10 mins by LC-MS/MS analysis relative to control; format: subcellular; settings: time 25.0 min
T3 sequence (whole entry): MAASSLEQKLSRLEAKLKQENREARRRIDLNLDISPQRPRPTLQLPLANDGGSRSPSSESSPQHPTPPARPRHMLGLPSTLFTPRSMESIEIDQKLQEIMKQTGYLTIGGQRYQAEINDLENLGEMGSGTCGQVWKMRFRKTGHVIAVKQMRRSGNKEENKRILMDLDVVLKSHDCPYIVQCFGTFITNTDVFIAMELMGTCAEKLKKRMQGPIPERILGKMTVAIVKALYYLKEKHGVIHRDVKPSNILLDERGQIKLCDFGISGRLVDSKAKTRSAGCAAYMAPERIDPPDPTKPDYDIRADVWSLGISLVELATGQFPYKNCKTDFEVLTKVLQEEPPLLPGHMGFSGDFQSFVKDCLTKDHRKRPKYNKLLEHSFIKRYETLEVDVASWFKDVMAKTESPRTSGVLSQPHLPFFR

[13] = target: T2, STE20-like serine/threonine-protein kinase; test: Inhibition of SLK in human HeLa cells lysate pre incubated for 15 mins followed by ADP acyl phosphate probe addition and measured after 10 mins by LC-MS/MS analysis; format: subcellular
Mus musculus = test: Antiangiogenic activity in C57Bl/6 mouse implanted with matrigel assessed as reduction in bFGF-induced angiogenesis at 50 mg/kg, ip for 6 days by Masson's trichrome staining based assay; format: functional, organism-based; settings: time 6.0 day
How it was run: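 Mice were implanted with Matrigel containing 400 ng/mL bFGF. From the next day they received drug or vehicle for 6 days. Plugs were then harvested, sectioned and stained with Masson's trichrome; hemoglobin content of the plugs was also measured. n = 6 mice, 9 slices.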

Activated CDC42 kinase 1 = Activated CDC42 kinase 1 (Homo sapiens, UniProt Q07912); test: Inhibition of ACK1 in human HeLa cells lysate at 2 uM pre incubated for 15 mins followed by ADP acyl phosphate probe addition and measured after 10 mins by LC-MS/MS analysis relative to control; format: subcellular; settings: time 25.0 min
How it was run: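 HeLa cell lysates (5 mg/mL total protein) were preincubated with inhibitor at 0, 0.8, 2, 10 or 50 μM for 15 min. ATP or ADP acylphosphate probe was then added (5 μM final) for 10 min, and reactions were stopped with urea. Up to four fragment ions per kinase probe-peptide were quantified by targeted MS. % inhibition was taken relative to untreated lysate. Run in duplicate.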

Sequence of Activated CDC42 kinase 1 (Q07912 whole entry, looked up, the tested form may be a part): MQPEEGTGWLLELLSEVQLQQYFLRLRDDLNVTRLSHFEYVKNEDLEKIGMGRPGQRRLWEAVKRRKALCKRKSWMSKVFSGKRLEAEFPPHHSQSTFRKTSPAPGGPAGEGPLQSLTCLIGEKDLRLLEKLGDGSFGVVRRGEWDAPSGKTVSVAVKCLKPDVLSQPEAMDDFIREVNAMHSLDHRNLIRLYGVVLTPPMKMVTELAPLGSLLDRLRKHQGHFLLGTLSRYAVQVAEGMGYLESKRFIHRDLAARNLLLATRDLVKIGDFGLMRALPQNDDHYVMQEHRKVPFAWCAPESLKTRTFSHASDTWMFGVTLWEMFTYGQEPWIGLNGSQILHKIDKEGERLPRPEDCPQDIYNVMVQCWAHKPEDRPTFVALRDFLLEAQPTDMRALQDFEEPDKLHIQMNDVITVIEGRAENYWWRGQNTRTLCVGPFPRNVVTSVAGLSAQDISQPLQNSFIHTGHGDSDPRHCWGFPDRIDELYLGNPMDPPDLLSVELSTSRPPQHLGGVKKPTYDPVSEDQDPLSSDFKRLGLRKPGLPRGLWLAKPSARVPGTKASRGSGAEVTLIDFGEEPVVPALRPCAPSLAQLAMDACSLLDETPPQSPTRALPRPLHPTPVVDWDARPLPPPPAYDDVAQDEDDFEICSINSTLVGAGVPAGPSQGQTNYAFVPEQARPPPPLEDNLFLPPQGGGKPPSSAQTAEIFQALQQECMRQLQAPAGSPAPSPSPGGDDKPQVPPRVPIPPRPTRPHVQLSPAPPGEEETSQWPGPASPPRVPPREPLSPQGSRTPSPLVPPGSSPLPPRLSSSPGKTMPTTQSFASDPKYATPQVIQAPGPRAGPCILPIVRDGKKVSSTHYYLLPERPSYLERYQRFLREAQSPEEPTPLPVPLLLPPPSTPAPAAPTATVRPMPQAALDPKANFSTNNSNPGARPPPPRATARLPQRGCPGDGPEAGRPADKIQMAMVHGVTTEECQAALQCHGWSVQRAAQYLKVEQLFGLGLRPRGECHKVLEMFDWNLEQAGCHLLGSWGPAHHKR
Sequence of Cyclin-dependent kinase 7 (P50613 whole entry, the tested form may be a part): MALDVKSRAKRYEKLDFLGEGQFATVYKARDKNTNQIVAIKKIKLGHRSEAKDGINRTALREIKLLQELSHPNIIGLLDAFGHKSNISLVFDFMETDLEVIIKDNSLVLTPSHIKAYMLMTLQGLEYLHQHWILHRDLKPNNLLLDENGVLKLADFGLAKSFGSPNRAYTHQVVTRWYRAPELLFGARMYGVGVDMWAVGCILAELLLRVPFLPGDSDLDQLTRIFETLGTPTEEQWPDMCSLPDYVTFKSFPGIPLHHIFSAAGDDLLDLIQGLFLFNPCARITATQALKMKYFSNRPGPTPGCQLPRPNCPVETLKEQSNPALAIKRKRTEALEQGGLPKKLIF
Sequence of Calcium/calmodulin-dependent protein kinase type II subunit gamma (Q13555 whole entry, the tested form may be a part): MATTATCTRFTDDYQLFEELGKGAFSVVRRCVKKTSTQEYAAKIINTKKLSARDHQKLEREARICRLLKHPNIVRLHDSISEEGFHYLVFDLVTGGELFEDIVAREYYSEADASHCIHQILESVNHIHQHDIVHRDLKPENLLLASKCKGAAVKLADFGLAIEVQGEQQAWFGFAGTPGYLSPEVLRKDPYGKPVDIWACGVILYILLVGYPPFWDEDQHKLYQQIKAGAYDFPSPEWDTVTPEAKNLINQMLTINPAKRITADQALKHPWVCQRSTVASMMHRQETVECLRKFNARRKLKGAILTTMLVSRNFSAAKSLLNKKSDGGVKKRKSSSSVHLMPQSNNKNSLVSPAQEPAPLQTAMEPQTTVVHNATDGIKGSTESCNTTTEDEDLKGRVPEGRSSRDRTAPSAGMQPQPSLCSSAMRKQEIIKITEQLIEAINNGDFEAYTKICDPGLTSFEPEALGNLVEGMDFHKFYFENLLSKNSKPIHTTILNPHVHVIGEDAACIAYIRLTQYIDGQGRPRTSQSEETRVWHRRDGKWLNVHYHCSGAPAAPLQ
Sequence of Serine/threonine-protein kinase ULK3 (Q6PHR2 whole entry): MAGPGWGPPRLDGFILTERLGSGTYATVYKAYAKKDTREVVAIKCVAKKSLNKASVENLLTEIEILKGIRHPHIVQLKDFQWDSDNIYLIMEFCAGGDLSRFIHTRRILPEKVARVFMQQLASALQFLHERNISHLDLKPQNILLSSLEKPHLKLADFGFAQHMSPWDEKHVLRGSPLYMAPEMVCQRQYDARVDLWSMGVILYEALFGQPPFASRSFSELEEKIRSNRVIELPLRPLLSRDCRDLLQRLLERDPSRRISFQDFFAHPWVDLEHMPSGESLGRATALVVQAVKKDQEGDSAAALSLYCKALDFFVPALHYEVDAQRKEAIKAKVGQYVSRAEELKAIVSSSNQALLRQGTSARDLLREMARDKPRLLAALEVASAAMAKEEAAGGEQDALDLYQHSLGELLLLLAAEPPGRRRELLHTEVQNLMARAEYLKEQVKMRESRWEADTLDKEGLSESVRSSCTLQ
Sequence of Phosphatidylinositol 5-phosphate 4-kinase type-2 beta (Homo sapiens) (P78356 whole entry): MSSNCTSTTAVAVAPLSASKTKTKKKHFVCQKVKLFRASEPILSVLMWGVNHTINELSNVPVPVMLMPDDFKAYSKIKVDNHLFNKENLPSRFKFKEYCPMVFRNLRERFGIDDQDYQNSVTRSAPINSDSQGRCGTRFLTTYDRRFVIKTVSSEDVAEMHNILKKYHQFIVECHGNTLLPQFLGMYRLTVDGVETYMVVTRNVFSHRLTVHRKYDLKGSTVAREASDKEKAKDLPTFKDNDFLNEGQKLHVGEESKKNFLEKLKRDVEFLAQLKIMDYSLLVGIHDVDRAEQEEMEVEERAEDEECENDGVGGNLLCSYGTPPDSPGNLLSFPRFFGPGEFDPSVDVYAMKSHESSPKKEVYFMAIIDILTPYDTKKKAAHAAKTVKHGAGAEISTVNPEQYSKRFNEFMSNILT
Sequence of Ribosomal protein S6 kinase alpha-1 (Q15418 whole entry, the tested form may be a part): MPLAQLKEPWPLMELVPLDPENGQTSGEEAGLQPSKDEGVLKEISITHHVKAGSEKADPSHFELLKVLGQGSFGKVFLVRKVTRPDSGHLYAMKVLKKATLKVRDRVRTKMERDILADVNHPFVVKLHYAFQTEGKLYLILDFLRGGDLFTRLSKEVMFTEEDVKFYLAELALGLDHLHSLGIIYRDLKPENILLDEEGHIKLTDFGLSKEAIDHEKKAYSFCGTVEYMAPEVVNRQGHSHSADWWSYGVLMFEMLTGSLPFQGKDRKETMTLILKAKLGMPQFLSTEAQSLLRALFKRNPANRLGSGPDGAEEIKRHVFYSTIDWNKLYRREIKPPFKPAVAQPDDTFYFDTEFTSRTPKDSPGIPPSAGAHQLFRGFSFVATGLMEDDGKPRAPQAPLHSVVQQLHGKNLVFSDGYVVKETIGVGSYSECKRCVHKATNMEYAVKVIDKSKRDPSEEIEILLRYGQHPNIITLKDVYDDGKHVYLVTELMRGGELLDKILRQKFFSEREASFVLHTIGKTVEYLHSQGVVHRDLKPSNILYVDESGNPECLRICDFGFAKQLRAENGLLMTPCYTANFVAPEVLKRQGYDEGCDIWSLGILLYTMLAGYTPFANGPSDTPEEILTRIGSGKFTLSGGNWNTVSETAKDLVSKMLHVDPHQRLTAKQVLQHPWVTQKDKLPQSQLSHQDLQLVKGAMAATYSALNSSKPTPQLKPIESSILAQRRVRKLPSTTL
Sequence of Dual specificity mitogen-activated protein kinase kinase 1 (Q02750 whole entry): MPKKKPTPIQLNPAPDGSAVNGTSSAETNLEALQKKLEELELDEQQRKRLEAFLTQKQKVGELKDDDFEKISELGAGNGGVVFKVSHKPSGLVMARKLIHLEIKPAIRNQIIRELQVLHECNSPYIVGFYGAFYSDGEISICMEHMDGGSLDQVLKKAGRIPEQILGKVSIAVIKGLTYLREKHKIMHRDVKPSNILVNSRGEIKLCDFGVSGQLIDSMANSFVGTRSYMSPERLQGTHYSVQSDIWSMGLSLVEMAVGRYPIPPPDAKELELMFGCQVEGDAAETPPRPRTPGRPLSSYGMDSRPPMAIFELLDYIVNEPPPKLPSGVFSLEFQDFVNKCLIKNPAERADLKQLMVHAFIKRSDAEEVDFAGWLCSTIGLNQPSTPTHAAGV
Sequence of Transcription intermediary factor 1-beta (Q13263 whole entry, the tested form may be a part): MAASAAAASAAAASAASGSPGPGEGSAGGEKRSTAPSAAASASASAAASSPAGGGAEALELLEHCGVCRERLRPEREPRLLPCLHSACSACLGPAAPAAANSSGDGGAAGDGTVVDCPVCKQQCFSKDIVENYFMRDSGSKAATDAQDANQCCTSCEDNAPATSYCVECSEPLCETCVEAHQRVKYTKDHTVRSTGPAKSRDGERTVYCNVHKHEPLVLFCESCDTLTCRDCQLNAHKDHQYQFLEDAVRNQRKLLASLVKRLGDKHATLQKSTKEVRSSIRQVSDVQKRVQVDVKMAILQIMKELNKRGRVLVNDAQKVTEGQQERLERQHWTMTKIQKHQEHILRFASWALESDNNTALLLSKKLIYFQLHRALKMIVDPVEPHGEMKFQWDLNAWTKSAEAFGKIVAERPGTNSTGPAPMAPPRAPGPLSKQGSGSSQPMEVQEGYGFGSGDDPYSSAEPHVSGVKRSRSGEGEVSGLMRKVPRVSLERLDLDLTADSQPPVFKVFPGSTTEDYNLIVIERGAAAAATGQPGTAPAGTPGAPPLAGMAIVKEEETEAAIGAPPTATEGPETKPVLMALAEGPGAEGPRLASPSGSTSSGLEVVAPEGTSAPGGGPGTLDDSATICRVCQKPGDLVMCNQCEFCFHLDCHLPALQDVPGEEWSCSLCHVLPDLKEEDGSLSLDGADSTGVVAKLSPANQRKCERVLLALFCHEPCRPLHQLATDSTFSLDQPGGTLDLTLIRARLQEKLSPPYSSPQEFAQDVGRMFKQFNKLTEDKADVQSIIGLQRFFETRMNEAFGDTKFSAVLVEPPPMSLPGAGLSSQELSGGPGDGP

SMILES: CCOc1cc(N2CCC(O)CC2)ccc1Nc1ncc2c(n1)N(C)c1ccccc1C(=O)N2C
- IC50 [1]: > 50 µM
- IC50 [2]: > 50 µM
- inhibition [3]: 6.9%
- IC50 [4]: > 50 µM
- inhibition [5]: 7.5%
- inhibition [6]: 5.7%
- inhibition at 50 µM [7]: -80.5%
- inhibition [8]: -1.9%
- IC50 [9]: > 50 µM
- IC50 [10]: 31 µM
- inhibition [11]: 13.9%
- inhibition [12]: 17.9%
- IC50 [13]: > 50 µM
- Activity (Mus musculus): Active
- inhibition (Activated CDC42 kinase 1): 24.4%
